# Experimental data as given in the M2OR odorant receptor database.
# Experiments:
# OR2M3 (Homo sapiens) = biological target: T1, OR2M3 (Homo sapiens) (UniProt Q8NG83); conditions: stereoisomer not certain
# T1 sequence (whole entry): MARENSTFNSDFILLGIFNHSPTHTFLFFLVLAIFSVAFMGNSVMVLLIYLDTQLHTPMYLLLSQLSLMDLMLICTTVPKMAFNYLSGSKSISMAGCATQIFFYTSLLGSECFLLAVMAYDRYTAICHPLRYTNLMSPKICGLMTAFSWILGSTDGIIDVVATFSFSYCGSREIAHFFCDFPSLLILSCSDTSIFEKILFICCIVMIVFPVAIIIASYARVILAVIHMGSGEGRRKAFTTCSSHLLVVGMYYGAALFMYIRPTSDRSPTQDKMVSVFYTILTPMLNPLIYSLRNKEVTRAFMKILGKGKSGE
# Summary of the method: (§1)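 Whether a receptor–molecule pair is responsive (active) rests on the original authors' judgment that its measured signal was statistically different from baseline. Pairs without that judgment are non-responsive (inactive). Sources used varied assay methods, commonly transient luciferase assays in mammalian cell lines.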
# OR2L13 (Homo sapiens) = biological target: T2, OR2L13 (Homo sapiens) (UniProt Q8N349); conditions: stereoisomer not certain
# T2 sequence (whole entry): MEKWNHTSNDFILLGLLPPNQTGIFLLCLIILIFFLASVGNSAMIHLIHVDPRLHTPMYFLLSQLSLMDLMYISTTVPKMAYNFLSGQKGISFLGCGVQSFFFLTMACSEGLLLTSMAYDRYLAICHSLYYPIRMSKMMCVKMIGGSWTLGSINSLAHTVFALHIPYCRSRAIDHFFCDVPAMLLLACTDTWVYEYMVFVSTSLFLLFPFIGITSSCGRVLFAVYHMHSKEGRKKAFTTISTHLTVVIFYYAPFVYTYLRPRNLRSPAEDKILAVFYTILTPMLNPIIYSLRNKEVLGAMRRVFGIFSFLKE
# Summary of the method: as §1
# 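Also: active if original authors judged signal statistically different from baseline.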
SMILES,odorant receptor agonist call (OR2M3 (Homo sapiens)),odorant receptor agonist call (OR2L13 (Homo sapiens))
CCCCCCCC1CCC(=O)O1 (centres undefined),inactive,
CC(C=O)Cc1ccc(C(C)(C)C)cc1 (centres undefined),,inactive
CCCCCCCC(=O)OCC,inactive,inactive
CCCCCCCCCCCCCC(=O)OC,,inactive
CCCCCCCCCCCCO,,active
Cc1cnc(C)cn1,,inactive
CCCCCCCC(=O)OC,,inactive
CCCCCCCCCCCCCCCCCC(=O)[O-].[H+],,inactive
CCCCCCCCCC(=O)OC,,inactive
CCCCCCCCCCCCCCCC(=O)OCC,,inactive
CSCSC,inactive,
CCCCCCCCCCCC(=O)OC,,inactive
CCCCC(CC)CCC(=O)O (centres undefined),inactive,
CCCCC(=O)OCC,inactive,
CCCO,,inactive
O=C(O)C=Cc1ccc(O)cc1,inactive,
CC(O)C(=O)[O-].[H+] (centres undefined),,inactive
CC(=O)c1ccc(C)cc1,inactive,
CCCCCC(=O)OCC,inactive,
CC=CC(=O)C1=C(C)C=CCC1(C)C,inactive,
CCC(C)CO (centres undefined),inactive,inactive
CCCCCCCCCCCC(=O)O,,inactive
CCCCCCCCCCCCCCCCCC(=O)OCC,,inactive
C=C1CCC2(C(C)C)CC12 (centres undefined),inactive,
CC(=O)OCC=Cc1ccccc1,inactive,
CC(=O)c1cnccn1,inactive,
CCCCC(=O)C(C)=O,,inactive
C=C(C)C1CC=C(C)CC1 (centres undefined),inactive,inactive
CC1=CCC2CC1C2(C)C (centres undefined),inactive,inactive
SCCc1ccccc1,inactive,
